Experiments:
[1] = Stability of the compound at 25 degC by HPLC-DAD analysis; type: physicochemical
[2] = Efflux ratio of apparent permeability from basolateral to apical side to apical to basolateral side in human Caco2 cells at 50 uM at pH 7.4 by HPLC-DAD analysis; type: ADME, cell-based; settings: Caco-2, pH 7.4
Summary of the method: (§1)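 Glucose-rich transport medium (25 mM glucose), pH 7.4 in both apical and basolateral compartments, donor concentration 25 or 50 μM. Papp = (ΔQ/Δt)/(A·C0), from the linear appearance rate on the receiver side. Ratios are calculated as Papp A→B/Papp B→A and Papp B→A/Papp A→B.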

[3] = Efflux ratio of apparent permeability from basolateral to apical side to apical to basolateral side in human Caco2 cells at 25 uM at pH 7.4 by HPLC-DAD analysis; type: ADME, cell-based; settings: Caco-2, pH 7.4; summary of the method: as §1
Caco-2 [4] = assay: Efflux ratio of apparent permeability from apical to basolateral side to basolateral to apical side in human Caco2 cells at 25 uM at pH 7.4 by HPLC-DAD analysis; type: ADME, cell-based; settings: caco-2, pH 7.4, 25 µM; summary of the method: as §1
[5] = Apparent permeability from apical to basolateral side in human Caco2 cells at 25 uM at pH 7.4 after 30 mins by HPLC-DAD analysis; type: ADME, cell-based; settings: Caco-2, pH 7.4
[6] = Apparent permeability from basolateral to apical side in human Caco2 cells at 50 uM at pH 7.4 by HPLC-DAD analysis; type: ADME, cell-based; settings: Caco-2, pH 7.4
[7] = Apparent permeability from basolateral to apical side in human Caco2 cells at 25 uM at pH 7.4 by HPLC-DAD analysis; type: ADME, cell-based; settings: Caco-2, pH 7.4
[8] = Apparent permeability from apical to basolateral side in human Caco2 cells at 50 uM at pH 7.4 after 30 mins by HPLC-DAD analysis; type: ADME, cell-based; settings: Caco-2, pH 7.4
Caco-2 [9] = assay: Efflux ratio of apparent permeability from apical to basolateral side to basolateral to apical side in human Caco2 cells at 50 uM at pH 7.4 by HPLC-DAD analysis; type: ADME, cell-based; settings: caco-2, pH 7.4, 50 µM; summary of the method: as §1
Caco-2 [10] = assay: Cytotoxicity against human Caco2 cells at 50 to 200 uM relative to control; type: cell-based; settings: caco-2, 200 µM
Summary of the method: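 Toxicity judged from TEER of Caco-2 monolayers, measured with an epithelial voltohmmeter before and after exposure. Compared against control monolayers in transport medium without compound.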

Caco-2 [11] = assay: Apparent permeability from apical to basolateral side in human Caco2 cells in low glucose medium at 50 uM at pH 7.4 by HPLC-DAD analysis; type: ADME, cell-based; settings: caco-2, pH 7.4, 50 µM
Caco-2 [12] = assay: Apparent permeability from basolateral to apical side in human Caco2 cells in glucose free medium at 50 uM at pH 6.0 in apical side and pH 7.4 at basolateral side by HPLC-DAD analysis; type: ADME, cell-based; settings: caco-2, pH 6, 50 µM
Caco-2 [13] = assay: Apparent permeability from basolateral to apical side in human Caco2 cells in HBSS medium at 50 uM by HPLC-DAD analysis; type: ADME, cell-based; settings: caco-2, 50 µM
Caco-2 [14] = assay: Apparent permeability from apical to basolateral side in human Caco2 cells in HBSS medium at 50 uM by HPLC-DAD analysis; type: ADME, cell-based; settings: caco-2, 50 µM
[15] = Lipophilicity, log P of the compound by micellar chromatography; type: physicochemical
Caco-2 [16] = assay: Apparent permeability from apical to basolateral side in human Caco2 cells in glucose rich medium at 50 to 100 uM at pH 7.4 by HPLC-DAD analysis; type: ADME, cell-based; settings: caco-2, pH 7.4, 100 µM
Caco-2 [17] = assay: Apparent permeability from basolateral to apical side in human Caco2 cells in low glucose medium at 50 uM at pH 7.4 by HPLC-DAD analysis; type: ADME, cell-based; settings: caco-2, pH 7.4, 50 µM
Caco-2 [18] = assay: Apparent permeability from basolateral to apical side in human Caco2 cells in glucose rich medium at 50 to 100 uM at pH 7.4 by HPLC-DAD analysis; type: ADME, cell-based; settings: caco-2, pH 7.4, 100 µM
Caco-2 [19] = assay: Apparent permeability from basolateral to apical side in human Caco2 cells in glucose free medium at 50 uM at pH 7.4 by HPLC-DAD analysis; type: ADME, cell-based; settings: caco-2, pH 7.4, 50 µM
Caco-2 [20] = assay: Apparent permeability from apical to basolateral side in human Caco2 cells in glucose rich medium at 50 to 100 uM at pH 7.4 by HPLC-DAD analysis; settings: caco-2, pH 7.4, 100 µM
Caco-2 [21] = assay: Apparent permeability from apical to basolateral side in human Caco2 cells in glucose free medium at 50 uM at pH 7.4 by HPLC-DAD analysis; type: ADME, cell-based; settings: caco-2, pH 7.4, 50 µM
Caco-2 [22] = assay: Apparent permeability from apical to basolateral side in human Caco2 cells in glucose free medium at 50 uM at pH 6.0 in apical side and pH 7.4 at basolateral side by HPLC-DAD analysis; type: ADME, cell-based; settings: caco-2, pH 6, 50 µM
Caco-2 [23] = assay: Apparent permeability from apical to basolateral side in human Caco2 cells in glucose free medium at 25 uM at pH 6.0 in apical side and pH 7.4 at basolateral side by HPLC-DAD analysis; type: ADME, cell-based; settings: caco-2, pH 6, 25 µM
Caco-2 [24] = assay: Apparent permeability from basolateral to apical side in human Caco2 cells in glucose free medium at 25 uM at pH 6.0 in apical side and pH 7.4 at basolateral side by HPLC-DAD analysis; type: ADME, cell-based; settings: caco-2, pH 6, 25 µM
Caco-2 [25] = assay: Cellular uptake in human Caco2 cells; type: ADME, cell-based

In the case of `C=C1CC/C=C(/C(=O)O)C[C@H](O)[C@@H]2[C@@H]1CC2(C)C`, the Stability [1] is reported as 98%, the efflux ratio at 50 µM [2] is reported as 1.02 and the efflux ratio at 25 µM [3] is reported as 0.94. It also gave a Ratio (Caco-2 [4]) of 1.06, a Papp A→B at 0.5 h, 25 µM [5] of 4.68 ×10⁻⁶ cm/s and a Papp B→A at 50 µM [6] of 4.17 ×10⁻⁶ cm/s. The Papp B→A at 25 µM [7] was 4.41 ×10⁻⁶ cm/s, the Papp A→B at 0.5 h, 50 µM [8] was 4.07 ×10⁻⁶ cm/s and the Ratio (Caco-2 [9]) was 0.97. For the same compound, the Activity (Caco-2 [10]) was “Non-toxic”.
In the case of `O=c1cc(-c2ccc(O)cc2)oc2c([C@@H]3O[C@H](CO)[C@@H](O)[C@H](O)[C@H]3O)c(O)c([C@@H]3O[C@H](CO)[C@@H](O)[C@H](O)[C@H]3O)c(O)c12`, the permeability (Caco-2 [11]) is reported as “impermeable”, the permeability (Caco-2 [12]) is reported as “impermeable” and the permeability (Caco-2 [13]) is reported as “impermeable”. For the same compound, the permeability (Caco-2 [14]) was “impermeable”, the Stability [1] was 99% and the logP [15] was -4.31. For the same compound, the permeability (Caco-2 [16]) was “impermeable”, the permeability (Caco-2 [17]) was “impermeable” and the permeability (Caco-2 [18]) was “impermeable”. For the same compound, the permeability (Caco-2 [19]) was “impermeable”, the permeability (Caco-2 [20]) was “impermeable” and the permeability (Caco-2 [21]) was “impermeable”. The permeability (Caco-2 [22]) was “impermeable” and the Activity (Caco-2 [10]) was “Non-toxic”.
With `O=c1cc(-c2ccc(O)cc2)oc2cc(O)cc(O)c12` [APIGENIN] the permeability (Caco-2 [23]) was “impermeable”, the permeability (Caco-2 [24]) was “impermeable” and the Drug uptake (Caco-2 [25]) was “Active”.

Reference: ChEMBL document CHEMBL3120128, “Evaluation of intestinal permeability of vicenin-2 and lychnopholic acid from Lychnophora salicifolia (Brazilian arnicão) using Caco-2 cells” (J Nat Prod, 2014)
